Screens from PubChem.
SKN-1 block = suppressors of acrylamide-induced Pgst-4::GFP reporter in worms, primary screen, SKN-1 inhibitor project, whole organism, uHTS, GFP/RFP fluorescence ratio, strain VP596 | C. elegans VP596 Pgst-4::GFP/RFP ratio, 24 h | inhibition, % at 21.8 µM | 360,000 tested, 0.49% active;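 active = interference check ratio from 0.5 to 1.5 plus GFP to RFP signal ratio inhibition reaching or exceeding a fixed threshold, cut at about 30% in these data, passing the limit was not always enough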
bovine MsrA act = bovine MsrA enzyme activators, primary screen, biochemical, absorbance, HTS. Methionine sulfoxide reductase A (Bos taurus). purified bovine MsrA, absorbance read-out. activation, % at 10.6 µM. 360,000 tested, 0.3% active. AID 602163, 2012; in the data active = activation above about 7.5%;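 note: 0% = vehicle and 100% = reference activator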
MT1-MMP act inh = blockers of MT1-MMP proenzyme processing, primary screen, HT1080 RFP-PRO-GFP cells, GFP/RFP fluorescence; AID 651647, 2012; Matrix metalloproteinase-14 (Homo sapiens), P50281; GFP/RFP ratio change, % at 20 µM; 360,000 tested, 0.061% active; GFP/RFP ratio fluorescence, overnight; percent of plate control window, DMSO zero;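 active = GFP/RFP ratio change of at least 30% with cell ATP level not reduced by more than half and red fluorescence within 50% of control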
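Assay system: HT1080 RFP-PRO-GFP cells | Dosing: 20 µM single dose, 1% DMSO | Incubation: Cells overnight before dosing, compound overnight, 37 °C, 5% CO2 | Evaluation: GFP/RFP fluorescence ratio | Control set: DMSO-only wells and HT1080 RFP-L50D-GFP cell wells as references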
MsrA inhibitor = bovine MsrA enzyme inhibitors, primary screen, biochemical, absorbance, HTS; Methionine sulfoxide reductase A (Bos taurus); purified bovine MsrA, absorbance read-out; 360,000 tested, 0.75% active; AID 651718, 2012; inhibition, % at 15.5 µM;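 note: 0% = vehicle wells with enzyme and 100% = reference inhibitor wells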
p-CIP stab down = p/CIP-EGFP fusion destabilizers, primary screen, fluorescence, F442A cells; Q05BA5; decrease of EGFP signal, % at 10 µM; 290,000 tested, 0.01% active; 16 h;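 active = EGFP signal decrease of at least 30% at 10 µM or well 3 SD below plate mean, unless failing retest; inactive = the rest, including hits failing retest or dose response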
MsrA inh confirm = bovine MsrA inhibitors, retest, confirmation, biochemical, absorbance, HTS; shares compounds with MsrA inhibitor; purified bovine MsrA, absorbance read-out; inhibition, % at 15.5 µM; 2,300 tested, 41% active;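 note: coupled to thioredoxin reductase with NADPH and selenocystamine and DMSO as substrate; 0% = vehicle only and 100% = full effect of reference inhibitor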
An asterisk follows results filed as active; . = not tested or not shown. Rows were chosen to be rich in hits. Some 1.6% of all compounds tested hit in one or more screens of this group. Cut-off read from the data, not from the text of the source, unless noted: active = inhibition above about 4.5%; inactive = the rest.

SMILES	SKN-1 block	bovine MsrA act	MT1-MMP act inh	MsrA inhibitor	p-CIP stab down	MsrA inh confirm
O=C(Nc1ccc(C(=O)O)cc1)/C(=C\C=C\c1ccccc1)NC(=O)c1cccc(Br)c1	2	-4	4	5.2*	-23	4.6*
COc1ccccc1C(=O)N1CCN(C(=O)[C@@H](Cc2ccccc2)NC(=O)[C@H]2O[C@@H](n3ccc(=O)[nH]c3=O)[C@H](O)[C@@H]2O)CC1	.	.	.	1	.	.
O=C(N/N=C/C=C/c1cccc([N+](=O)[O-])c1)c1ccncc1	12	-3	0	-2	9	.
O=C1c2ccccc2C(=O)C1c1ccc(O)cc1	-6	-5	3	4.9*	1	3
O=C(Nc1nc2ccccc2n1Cc1ccc(Cl)cc1)c1ccco1	2	0	11	0	-16	.
C/C(=N\Nc1ccc(C(=O)O)cc1)c1ccc(Br)cc1	-9	-4	-1	4.8*	2	6.4*
COCCCNc1oc(/C=C/c2ccccc2)nc1C#N	3	-5	2	5.9*	-7	4
CCCC1S/C(=N/N=C/c2ccco2)NC1=O (stereo not drawn)	14	-4	-1	4.7*	-20	6.6*
CCOc1cc(OCC)cc(C(=O)N2CCC[C@@H]2C(=O)N2CCC[C@@H]2C(=O)NCc2cccc(OC)c2)c1	.	.	.	0	.	.
CCN(CC)c1ccc(SS(=O)(=O)O)cc1	6	-1	2	3	-15	.
Nc1nc2nccc(-c3ccco3)n2n1	5	-5	6	6.1*	2	3
CN(C)c1ccc(/C=C(/NC(=O)c2ccccc2)C(=O)N/N=C/c2ccc([N+](=O)[O-])c(O)c2)cc1	11	-7	8	4	-14	.
O=[N+]([O-])c1ccc(O)c(C=Nc2cccc3ncccc23)c1	27	-14	2	5.2*	0	3
O=C(NCCc1ccccc1Cl)[C@@H]1CCCN1C(=O)[C@@H](NC(=O)N1CCOCC1)c1ccccc1	.	.	.	0	.	.
CC1C(=O)NN=C1C(=O)N/N=C\C(Br)=C\c1ccccc1 (stereo not drawn)	4	-6	7	5.7*	-11	4
CCOC(=O)Nc1ccc2c(COC(=O)CN(C)S(=O)(=O)c3ccc(C)cc3)cc(=O)oc2c1	7	-7	0	-1	.	.
Cc1c(NC(=S)N/N=C/c2ccc(N(C)C)cc2)c(=O)n(-c2ccccc2)n1C	-8	-6	-4	5.0*	-6	4.6*
Cc1cccc(C)c1-n1cccc1/C=C1/C(=N)N2C(=NC1=O)SN=C2S(C)(=O)=O	9	-8	-2	7.4*	3	5.8*
Nc1ncnc(Nc2cccc(F)c2)n1	8	-2	2	-1	4	.
O=C1c2ccccc2C(=O)C1c1ccc(Br)cc1	0	0	-5	0	-4	.
Nc1ccn([C@@H]2O[C@H](C(=O)N[C@H](Cc3ccccc3)C(=O)N[C@H]3CCCCNC3=O)[C@@H](O)[C@H]2O)c(=O)n1	.	.	.	0	.	.
Cc1ccc(S(=O)(=O)NCCN=Cc2ccc(N(C)C)cc2)cc1	6	-6	-3	4.9*	-5	4
O=C(O)c1ccc(S(=O)(=O)/N=C2\C=C(Nc3ccccc3F)C(=O)c3ccccc32)cc1	13	-2	10	46*	-1	47*
CCN1CCN(c2nc3ccccc3nc2NS(=O)(=O)c2ccc(NC(C)=O)cc2)CC1	-4	-12	7	4.7*	0	2
O=C(NCc1ccccc1)[C@@H]1CCCN1C(=O)[C@H]1CCCN1C(=O)C1CCCCC1	.	.	.	-1	.	.
SMILES	SKN-1 block	bovine MsrA act	MT1-MMP act inh	MsrA inhibitor	p-CIP stab down	MsrA inh confirm
Cn1nc(C(=O)OCC(=O)Nc2ccccc2[N+](=O)[O-])c2ccccc2c1=O	-4	-3	4	0	.	.
O=C(N/N=C/c1ccc([N+](=O)[O-])cc1)c1cc(C2CC2)[nH]n1	-9	-3	3	5.3*	-10	5.3*
COc1cc(/C=N/Nc2nc(=O)[nH]nc2C)ccc1O	-5	-8	0	4.7*	3	5.4*
CN(C(=O)[C@@H](Cc1ccccc1)NC(=O)[C@H]1O[C@@H](n2ccc(=O)[nH]c2=O)[C@H](O)[C@@H]1O)C1CCCCC1	.	.	.	1	.	.
Nc1ccc2ccc(NS(=O)(=O)N3CCCCC3)cc2c1	.	.	.	0	.	.
COc1ccc(S(=O)(=O)N2CCCC(C(=O)NCc3cccnc3)C2)cc1 (stereo not drawn)	-15	-5	-2	-1	-7	.
O=C(CSc1nc2sc3c(c2c(=O)n1-c1ccccc1)CCCC3)N/N=C/c1ccc(C(=O)O)cc1	7	-2	1	.	-55	.
CCCCc1c(-c2ccccc2OC)ncn1Cc1c(Cl)cccc1Cl	.	.	.	0	.	.
O=C(Oc1ccccc1)n1c(=S)oc2ccccc21	-7	3	3	0	-7	.
N#C/C(=C\c1ccc(O)c([N+](=O)[O-])c1)C(=O)NCc1ccccc1	-3	-4	2	5.5*	4	2
CC(=O)N(Cc1ccccc1)c1nccs1	.	.	.	0	.	.
O=Cc1ccc(-c2cccc(C(=O)O)c2)o1	6	-3	-3	4.7*	4	2
Cc1[nH]c2ccccc2c1CC(=O)Nc1ccc(Oc2cccnc2)cc1	.	.	.	0	.	.
CO[C@H]1C=CO[C@@]2(C)Oc3c(C)c(O)c4c(O)c(c(C=NN5CCN(C)CC5)c(O)c4c3C2=O)NC(=O)C(C)=CC=C[C@H](C)[C@H](O)[C@@H](C)[C@@H](O)[C@@H](C)[C@H](OC(C)=O)[C@@H]1C	37	-4	17	5.4*	-6	3
Cc1ccc(C2=N/C(=C/N3CCOCC3)C(=O)O2)cc1	26	-5	-1	6.5*	1	7.6*
C=CCc1cc(/C=C2/NC(=O)NC2=O)cc(OCC)c1O	7	-5	6	4.8*	3	4
C[C@H]1Cn2cnc(C(=O)N3CCN(c4ccccc4)CC3)c2C(=O)N1	.	.	.	0	.	.
CC(=O)NN1C(=O)c2ccccc2NC1c1ccc(N(C)C)cc1 (stereo not drawn)	14	-7	1	6.3*	-8	1
CCOC(=O)c1nnn(-c2nonc2-n2cccc2)c1CCl	0	-6	3	6.4*	-18	5.3*
O=C(N/N=C/c1ccc[nH]1)c1cccc(Br)c1	-18	-1	-13	4.7*	-14	4
CCN(CC)c1ccc(/C=N/NS(=O)(=O)c2cccc([N+](=O)[O-])c2)cc1	-1	-7	-2	5.4*	-3	3
CCOC(=O)NN1C(=O)c2ccccc2NC1c1ccc(N(C)C)cc1 (stereo not drawn)	-3	-4	-1	3	-6	.
COC(=O)CSc1nc2cc3c(cc2cc1C#N)OCO3	26	-4	-6	1	-7	.
COC(=O)C1=C(C)N(C)C(=NCc2cccc(C(F)(F)F)c2)NC1c1ccc(C(F)(F)F)cc1 (stereo not drawn)	.	.	.	-1	.	.
Cc1[nH]c(=S)sc1Cc1ccc(Cl)c(Cl)c1	.	.	.	0	-6	.
